m-calpain inh – inhibitors of pig calpain II | purified calpain II, fluorogenic peptide substrate, 30 min | inhibition, % at 16 µM | 220,000 compounds, 0.37% hits;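 active = inhibition above about 50%, limit read from the data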
hK5 inh – blocks human kallikrein 5 protease activity; 210,000 compounds, 0.59% hits; recombinant hK5, fluorogenic AMC substrate cleavage; AID 873; inhibition, % at 5 µM;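 active = inhibition of 40% or more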
thrombin 1536 – inhibitors of human thrombin | 220,000 compounds, 0.26% hits | alpha-thrombin, Boc-VPR-AMC fluorogenic substrate cleavage | inhibition, % at 5 µM;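 active = inhibition at or above 40%; inactive = inhibition below 40%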
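Assay system: human alpha-thrombin enzyme. Reagent: Boc-VPR-AMC substrate, 15 µM final. Compound dosing: one concentration per compound, 5 µM, with 0.2% DMSO. Incubation: room-temperature reaction. Technique: AMC fluorescence, 355/460 nm. Measure: % inhibition relative to enzyme controls and enzyme-free blanks.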
FXIIa inh 1536 – factor XIIa (human) inhibition; inhibition, % at 5 µM; purified FXIIa, Boc-QGR-AMC fluorogenic substrate, 2 h; 220,000 compounds, 0.3% hits; AID 800; in the data active = inhibition above about 40%
Target sequence (P00748 20-372 limits assumed): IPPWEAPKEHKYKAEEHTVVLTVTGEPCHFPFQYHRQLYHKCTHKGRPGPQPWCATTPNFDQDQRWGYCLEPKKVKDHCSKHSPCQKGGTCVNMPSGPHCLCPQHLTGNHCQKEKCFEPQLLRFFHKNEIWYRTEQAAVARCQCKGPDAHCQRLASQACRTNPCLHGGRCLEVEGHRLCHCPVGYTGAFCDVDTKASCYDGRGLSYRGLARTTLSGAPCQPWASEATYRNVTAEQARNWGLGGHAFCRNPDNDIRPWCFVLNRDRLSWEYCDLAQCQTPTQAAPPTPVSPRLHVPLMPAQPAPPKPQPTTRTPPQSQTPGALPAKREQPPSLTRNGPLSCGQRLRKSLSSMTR
Target sequence (P00748 373-615 limits assumed): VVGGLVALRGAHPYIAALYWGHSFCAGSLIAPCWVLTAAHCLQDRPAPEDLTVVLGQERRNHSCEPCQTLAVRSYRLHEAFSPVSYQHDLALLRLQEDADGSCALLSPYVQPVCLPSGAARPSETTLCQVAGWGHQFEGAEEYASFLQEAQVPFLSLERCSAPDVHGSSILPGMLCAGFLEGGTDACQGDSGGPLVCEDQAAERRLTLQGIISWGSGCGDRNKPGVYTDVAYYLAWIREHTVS
FXIa inh 1536 – inhibitors of human coagulation factor XIa. P03951. purified FXIa, Boc-Glu-Ala-Arg-AMC fluorogenic substrate. inhibition, % at 5 µM. 220,000 compounds, 0.14% hits. AID 798;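 active = inhibition of at least 40%; inactive = inhibition below 40%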;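 note: fluorescence of freed AMC excited at 355 nm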
A number is an active result; 0 = inactive; - = not tested or not shown. A selection: hits, their analogues and other compounds. The true share with any hit is near 1.4%.

SMILES | m-calpain inh | hK5 inh | thrombin 1536 | FXIIa inh 1536 | FXIa inh 1536
O=C1c2ccccc2C(=O)N1CCc1csc(-c2cccc(Cl)c2)n1 | 59 | 0 | 0 | 0 | 0
COc1nc(NCCN2CCOCC2)nc(Nc2ccccc2)n1 | 0 | 68.7 | 0 | 0 | 0
COCCNC(=O)Cn1nc(C(F)(F)F)cc1C | 0 | 44.1 | 104.0 | 0 | 0
Cc1cccc2cc(C(c3nnnn3CC3CCCO3)N3CCc4ccccc4C3)c(=O)[nH]c12 (stereo unspecified) | 0 | 43 | 0 | 0 | 0
COc1cccc(/C=N\NC(=O)c2ccc(Cn3cc(Br)c([N+](=O)[O-])n3)o2)c1O | 0 | 0 | 0 | 0 | 0
CCOC(=O)Cn1cnc2c(nnn2-c2ccc(C)cc2)c1=O | 0 | 0 | 0 | 0 | 0
CN(C)c1ccc(/C=N/NC(=O)c2nnn(-c3nonc3N)c2COc2ccc(F)cc2)cc1 | 0 | 0 | 0 | 0 | 0
CCOc1ccc(NC(=S)N=Nc2c(O)[nH]c3ccccc23)cc1 | 0 | 0 | 0 | 0 | 0
Cc1cc(NC(=O)CSc2nnc(-c3c[nH]c4ccccc34)n2-c2ccc(F)cc2)no1 | 0 | 0 | 0 | 0 | 0
O=C(Nc1ccc(Nc2ccncc2)cc1)c1ccc(Nc2ccnc3ccc([N+](=O)[O-])cc23)cc1 | 51 | 0 | 0 | 0 | 0
COC(=O)c1c(C)nn(-c2ccccc2)c1-n1cccc1 | 0 | 0 | 41 | 0 | 0
O=C(O)CCCn1cc(NC(=O)c2c(F)cccc2F)cn1 | 0 | 0 | 0 | 0 | 0
O=C(NCCC1=CCCCC1)c1ccc2c(c1)N(Cc1ccccc1)C(=O)CS2 | 60 | 0 | 0 | 0 | 0
CCOC(=O)c1c(-c2ccc(C)cc2)csc1NC(=O)CCN1CCOCC1 | 0 | 0 | 42 | 0 | 0
COc1cc2ncc(C(=O)c3ccccc3)c(N3CCN(Cc4ccccc4)CC3)c2cc1OC | 0 | 0 | 0 | 0 | 0
CCOC(=O)c1c(C)n(C)c2ccc(OC)c(NC(=O)CN3CCSCC3)c12 | 0 | 0 | 0 | 0 | 0
Cc1ccc(CN2CC34C=CC(O3)C(C(=O)NCc3ccco3)C4C2=O)cc1 (stereo unspecified) | 0 | 156 | 0 | 0 | 0
CC(C)Cn1c(N)c(C(=O)COC(=O)c2ccccc2Cl)c(=O)n(C)c1=O | 0 | 0 | 0 | 0 | 0
CCOC(=O)CN1N=C(/C=C/c2ccc(C(C)C)cc2)CCC1=O | 54.7 | 0 | 0 | 0 | 0
O=C(CCNC(=O)c1ccccc1Cl)Nc1ccc2c(c1)OCO2 | 0 | 0 | 0 | 0 | 0
CC(C)n1c(=S)[nH]c2scc(-c3cccs3)c2c1=O | 59.5 | 0 | 0 | 0 | 0
O=C(NCC1CC1)c1ccc(Nc2nc3ccc(Br)cc3[nH]2)cc1 | 0 | 0 | 0 | 0 | 0
c1ccc(-c2cn(-c3ccccc3)c3ncnc(N4CCCCC4)c23)cc1 | 53 | 0 | 0 | 0 | 0
Cc1ccc(S(=O)(=O)N/N=c2\oc3ccccc3cc2C(=O)Nc2cccc(C)c2)cc1 | 0 | 0 | 0 | 0 | 0
CC(=O)N(c1ccc(Cl)cc1)c1nc(C)cc(C)c1C#N | 0 | 0 | 0 | 0 | 0
SMILES | m-calpain inh | hK5 inh | thrombin 1536 | FXIIa inh 1536 | FXIa inh 1536
Cc1ccc(S(=O)(=O)CCC(=O)OCc2ccc(Cl)cc2)cc1 | 0 | 53 | 0 | 0 | 0
CN1CCN(C(=O)C2=C[C@@H](C3CCCCC3)C[C@@H](OCCCCO)O2)CC1 | 0 | 0 | 0 | 0 | 0
Cc1cc(N/N=C/c2ccc(O)cc2)nc(NS(=O)(=O)c2ccccc2)n1 | 0 | 47.0 | 0 | 0 | 0
O=C(COC(=O)CCN=C1NS(=O)(=O)c2ccccc21)NC1CCCCCCC1 | 0 | 0 | 0 | 0 | 0
COc1ccc(CNc2nc(-c3cccnc3)nn2C(=O)c2cccs2)cc1 | 0 | 0 | 0 | 0 | 0
O=C1OCc2ccc(NC(=O)C3CC3)cc21 | 0 | 0 | 0 | 0 | 0
Cc1ccccc1-n1cnc2cc(NCc3cccs3)ccc21 | 0 | 40.2 | 41.4 | 0 | 0
N#C/C(=C\c1ccc(Cl)cc1)c1n[nH]c(Cn2cncn2)n1 | 0 | 0 | 0 | 0 | 0
CC1=C(C)CC2(SC1)C(=O)N(c1ccccc1)N=C2N (stereo unspecified) | 0 | 0 | 0 | 0 | 0
COc1ccc(C(=O)/C=C/NCc2ccc(F)cc2)cc1OC | 0 | 61.6 | 0 | 0 | 0
COCCCNC(=O)c1c(N)n(-c2ccc3c(c2)OCO3)c2nc3ccccc3nc12 | - | 104.6 | 0 | 0 | 0
O=C(CSc1ncccn1)N/N=C/c1cccc(OC2CSC2)c1 | 0 | 0 | 0 | 0 | 68
Cc1cc(C(=O)Nc2nc(C)c(C(=O)N(C)C)s2)ccc1[N+](=O)[O-] | 0 | 0 | 42.6 | 53.0 | 0
COc1ccc2ncc(OC(C)=O)cc2c1 | 0 | 0 | 40.1 | 0 | 0
COc1ccc(-c2nc(N)n(C(=O)c3cccs3)n2)cc1 | 0 | 0 | 0 | 0 | 0
Cc1c(C(=O)NCCc2ccc(S(N)(=O)=O)cc2)cccc1[N+](=O)[O-] | 0 | 0 | - | 0 | 0
CCOC(=O)COc1ccc2nsnc2c1Cl | - | 101.7 | 0 | 0 | 0
COc1cc(/C=C2\CCOC2=O)cc(OC)c1OC | 0 | 0 | 0 | 0 | 0
COc1ccccc1C1=NOC(C)(c2sc(-c3ccc(Cl)cc3)nc2C)C1 (stereo unspecified) | 0 | 0 | 0 | 0 | 0
Nc1nc2nccc(-c3cccnc3)n2n1 | 0 | 0 | 0 | 0 | 0
COc1ccc(-n2ncc3c(NCc4ccccn4)ncnc32)cc1 | 0 | 0 | 0 | 44.5 | 0
NC1=NC(=O)/C(=C\C=C\c2ccccc2)S1 | 0 | 55 | 0 | 0 | 0
Cc1ccc(NC(=O)CC2=NC(=O)C(CC(=O)Nc3ccccc3F)S2)cc1 (stereo unspecified) | 0 | 0 | 0 | 0 | 0
S=C(NCCc1ccccc1)N1CCN(C2CCCCC2)CC1 | 0 | 0 | 0 | 0 | 0
COc1ccccc1CC(=O)NN1C(=O)c2ccccc2C1=O | 0 | 44.3 | 0 | 105.8 | 0
SMILES | m-calpain inh | hK5 inh | thrombin 1536 | FXIIa inh 1536 | FXIa inh 1536
CC1(C)CN(c2ccccc2)N(C(=O)c2ccc(F)cc2)C1=O | 0 | 64 | 74 | 0 | 0
OCc1c(Cl)nc2ccccn12 | 0 | 0 | 0 | 0 | 0
CCCSCCCNC(=O)CC1Oc2ccccc2NC1=O (stereo unspecified) | 0 | 0 | 0 | 0 | 0
CCOc1ccc(N(C(C)=O)c2nc(C)cc(C)c2C#N)cc1 | 0 | 52 | 0 | 0 | 0
CCOC(=O)c1[nH]ncc1CN1CCN(Cc2ccc(C)cc2)C(CCO)C1 (stereo unspecified) | 0 | 0 | 0 | 0 | 0
CCN1CCN(CC(=O)Nc2cc(C(F)(F)F)ccc2OCCOC)CC1 | 0 | 0 | 0 | 0 | 0
O=C(CNC(=O)c1ccccc1F)OC(C(=O)Nc1cc(C(F)(F)F)ccc1Cl)c1ccccc1 (stereo unspecified) | 61 | 0 | 0 | 0 | 0
Nc1nc(CSC(=S)N2CCCCC2)nc(Nc2ccccc2)n1 | 0 | 67 | 0 | 0 | 0
N/C(=N\OC(=O)c1cccc(Cl)c1)c1cccnc1 | 0 | 0 | 47.1 | 0 | 0
Cc1ccc(N(CC(O)Cn2c3ccccc3c3ccccc32)S(C)(=O)=O)cc1 (stereo unspecified) | 0 | 0 | 0 | 0 | 0
CC1(C)C2CCC(C2)C1(C)N=C1OC(CCl)CS1 (stereo unspecified) | 0 | 51.9 | 0 | 0 | 52.5
CCCCC(=O)Nc1cc(C(=O)NCCc2ccccc2)ccc1Cl | 0 | 63.3 | 0 | 0 | 0
